Measurements from ChEMBL document CHEMBL1155843, “Selective alkylation of beta(II)-tubulin and thioredoxin-1 by structurally related subsets of aryl chloroethylureas leading to either anti-microtubules or redox modulating agents” (2008).
Active and inactive are the calls of the source. No cut-off for these calls is given here.

Key:
[1] = test system: MCF7; assay: Cell cycle arrest in human MCF7 cells assessed as accumulation at S phase at 2 times GI50 after 24 hrs by flow cytometry; assay type: functional
Method in brief: (§1)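 Cells were trypsinized, PBS-washed, fixed in ice-cold ethanol, and stained with propidium iodide plus RNase for 30 min at room temperature. G0/G1, S and G2/M fractions were measured by flow cytometry.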

[2] = test system: M21; assay: Induction of beta2-tubulin alkylation in human M21 cells at 2 times GI50 by Western blot analysis; assay type: cell-based
Method in brief: (§2)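 Floating and adherent cells were pooled and lysed in boiled Laemmli buffer; protein was measured by Lowry. 20 µg per lane ran on 10% SDS-PAGE and was blotted with anti-βII-tubulin (1:500), HRP anti-mouse (1:2500) and ECL. Alkylation was scored as a faster-migrating βII-tubulin band.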

[3] = test system: MCF7; assay: Cell cycle arrest in human MCF7 cells assessed as accumulation at G2/M phase at 2 times GI50 after 24 hrs by flow cytometry; assay type: functional; method in brief: as §1
[4] = test system: M21; assay: Inhibition of nuclear translocation of thioredoxin-1 from cytosol in human M21 cells at 50 nM after 16 hrs by immunocytofluorescence; assay type: functional, cell-based
Method in brief: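 Reference agents colchicine or vinblastine were applied at 50 nM to M21 cells on fibronectin-coated coverslips. Cells were fixed in formaldehyde, permeabilized with saponin, and stained with anti-Trx-1 (1:200, 2 h, 37 °C) and Alexa-488 secondary. Nuclear versus cytosolic Trx-1 was assessed by confocal microscopy.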

[5] = test system: M21; assay: Induction of beta2-tubulin alkylation in human M21 cells at 50 nM by Western blot analysis; assay type: cell-based
Method in brief: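 Same M21 Western blot workflow (pooled cells, Laemmli lysis, 20 µg on 10% SDS-PAGE, anti-βII-tubulin 1:500, ECL), except that vinblastine, colchicine and paclitaxel were applied at 50 nM for 16, 24 and 48 h at 37 °C. The alkylated form appeared as a lower-apparent-MW band.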

[6] = test system: MCF7; assay: Cell cycle arrest in human MCF7 cells assessed as accumulation at G0/G1 phase at 2 times GI50 after 24 hrs by flow cytometry; assay type: functional; method in brief: as §1
[7] = test system: HT-29; assay: Antiproliferative activity against human HT29 cells after 48 hrs by sulforhodamine B method; assay type: functional; details: for GI50: HT-29, 48 h
Method in brief: (§3)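 Seeding per well: 5 × 10³ HT-29 cells, or 3.5 × 10³ M21 or MCF-7 cells. Drugs were dissolved fresh in DMSO and serially diluted in medium (final range 100 to 0.3), with DMSO held at 0.12%. Cells were exposed for 48 h, fixed with cold TCA (10% final, 1 h, 4 °C) and stained with 0.1% SRB for 15 min. Dye was solubilized in 10 mM Tris and read at A585. Day-0 OD was subtracted, inhibition was calculated against DMSO cells, and n ≥ 3.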

[8] = test system: M21; assay: Antiproliferative activity against human M21 cells after 48 hrs by sulforhodamine B method; assay type: functional; details: for GI50: M21, 48 h; method in brief: as §3
[9] = test system: MCF7; assay: Antiproliferative activity against human MCF7 cells after 48 hrs by sulforhodamine B method; assay type: functional; details: for GI50: MCF7, 48 h; method in brief: as §3
[10] = test system: M21; assay: Inhibition of nuclear translocation of thioredoxin-1 from cytosol in human M21 cells at 2 times GI50 after 16 hrs by immunocytofluorescence; assay type: functional, cell-based
Method in brief: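 Cells were fixed in 3.7% formaldehyde (20 min), permeabilized with 0.1% saponin and blocked with 3% BSA. Staining used anti-Trx-1 monoclonal (1:200, 2 h, 37 °C) and Alexa-488 anti-mouse IgG (1:1000, 1 h). Trx-1 cytosol/nucleus localization was read by confocal immunofluorescence.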

[11] = test system: M21; assay: Induction of beta2-tubulin alkylation in human M21 cells at 2 times GI50 after 48 hrs by Western blot analysis; assay type: cell-based; method in brief: as §2

| SMILES | Activity [1] | Activity [2] | Activity [3] | Activity [6] | Activity [10] | GI50 [8] | GI50 [7] | further results |
| --- | --- | --- | --- | --- | --- | --- | --- | --- |
| CC(=O)O[C@H]1C(=O)[C@@]2(C)[C@H]([C@H](OC(=O)c3ccccc3)[C@]3(O)C[C@H](OC(=O)[C@H](O)[C@@H](NC(=O)c4ccccc4)c4ccccc4)C(C)=C1C3(C)C)[C@]1(OC(C)=O)CO[C@@H]1C[C@@H]2O [PACLITAXEL] | 11% | inactive | 80% | 9% | – | – | – | Activity [4]: inactive; Activity [5]: inactive |
| O=C(NCCCl)Nc1ccc(N2CCOCC2)cc1 | – | inactive | – | – | – | – | – | Activity [7]: inactive; Activity [8]: inactive; Activity [9]: inactive |
| O=C(CCl)NC(=O)Nc1ccccc1 | – | inactive | – | – | inactive | 6.9 µM | – | – |
| O=C(NCCCl)Nc1ccc(Oc2ccccc2)cc1 | 20% | inactive | 65% | 15% | inactive | – | – | – |
| O=C(NCCCl)Nc1ccc(C2CCCCC2)cc1 | – | inactive | – | – | Active | – | – | – |
| COc1cc2c(c(OC)c1OC)-c1ccc(OC)c(=O)cc1[C@@H](NC(C)=O)CC2 | – | inactive | – | – | – | – | – | Activity [4]: inactive; Activity [5]: inactive |
| O=C(NCCCl)Nc1ccc(OC2CCCCCCC2)cc1 | 14% | inactive | 16% | 70% | Active | 26 µM | 14 µM | GI50 [9]: 18 µM |
| O=C(NCCCl)Nc1ccc2c(c1)Cc1ccccc1-2 | 57% | – | 32% | 11% | inactive | – | – | Activity [11]: Active |
| O=C(NCCCl)Nc1ccc(I)cc1 | – | – | – | – | – | – | – | Activity [11]: Active |
| O=C(CCl)NC(=O)Nc1cccc(C2CCCCC2)c1 | – | inactive | – | – | Active | 2.4 µM | – | – |
| CC(C)(C)c1ccc(NC(=O)NCCCl)cc1 | – | – | – | – | inactive | – | – | Activity [11]: Active |
| O=C(NCCCl)Nc1cccc(OC2CCCCCCC2)c1 | 29% | inactive | 10% | 61% | Active | 30 µM | 20 µM | GI50 [9]: 23 µM |
| CC[C@]1(O)C[C@@H]2CN(CCc3c([nH]c4ccccc34)[C@@](C(=O)OC)(c3cc4c(cc3OC)N(C)[C@H]3[C@@](O)(C(=O)OC)[C@H](OC(C)=O)[C@]5(CC)C=CCN6CC[C@]43[C@@H]65)C2)C1 | – | inactive | – | – | – | – | – | Activity [4]: inactive; Activity [5]: inactive |
| CC1CCC(Oc2cccc(NC(=O)NCCCl)c2)CC1 (stereo not drawn) | 20% | inactive | 15% | 65% | Active | 32 µM | 19 µM | GI50 [9]: 33 µM |
| CCC1(c2ccc(NC(=O)NCCCl)cc2)CCCCC1 | 17% | inactive | 17% | 66% | Active | 19 µM | 9.1 µM | GI50 [9]: 17 µM |
| O=C(NCCCl)Nc1ccc(OC2CCCCC2)cc1 | – | inactive | – | – | Active | – | – | – |
| O=C(NCCCl)Nc1cccc(Oc2ccccc2)c1 | 26% | – | 30% | 44% | inactive | – | – | Activity [11]: Active |
| CC1CCC(Oc2ccc(NC(=O)NCCCl)cc2)CC1 (stereo not drawn) | 13% | inactive | 25% | 63% | Active | 23 µM | 16 µM | GI50 [9]: 21 µM |
| c1cc(N2CCOCC2)ccc1NC1=NCCO1 | – | inactive | – | – | inactive | – | – | Activity [8]: inactive |
| CCCCCCc1ccc(NC(=O)NCCCl)cc1 | 41% | – | 43% | 16% | inactive | 3.8 µM | 2.9 µM | Activity [11]: Active; GI50 [9]: 6.5 µM |
| O=C(NCCCl)Nc1ccc2c(c1)CCC2 | 29% | – | 40% | 31% | – | – | – | Activity [11]: Active |
| O=C(NCCCl)Nc1ccc2ccccc2c1 | 38% | – | 45% | 17% | inactive | – | – | Activity [11]: Active |

| SMILES | Activity [1] | Activity [2] | Activity [3] | Activity [6] | Activity [10] | GI50 [8] | GI50 [7] | further results |
| --- | --- | --- | --- | --- | --- | --- | --- | --- |
| O=C(NCCCl)Nc1ccc(OC2CCCC2)cc1 | – | inactive | – | – | Active | – | – | – |
| O=C(NCCCl)Nc1cccc(OC2CCCC2)c1 | – | inactive | – | – | – | – | – | – |
| O=C(NCCCl)Nc1cccc(C2CCCCC2)c1 | 32% | inactive | 16% | 52% | Active | 18 µM | 11.7 µM | GI50 [9]: 20 µM |
| O=C(NCCCl)Nc1cccc(OC2CCCCC2)c1 | – | inactive | – | – | – | – | – | – |
| c1cc(NC2=NCCO2)cc(C2CCCCC2)c1 | – | inactive | – | – | Active | 45 µM | – | – |
| O=C(NCCCl)NC1c2ccccc2-c2ccccc21 | 29% | inactive | 8% | 63% | inactive | – | – | – |
| O=C(NCCCl)Nc1cccc(OC2CCCCCC2)c1 | – | inactive | – | – | Active | – | – | – |
| O=C(NCCCl)Nc1ccc2c(c1)CCCC2 | 49% | – | 41% | 10% | Active | 3.7 µM | 2 µM | Activity [11]: Active; GI50 [9]: 7.3 µM |
| CC(C)(C)c1ccc(NC(=O)NC(=O)CCl)cc1 | – | inactive | – | – | Active | – | – | – |
| O=C(NCCCl)Nc1ccc2c(c1)CCCCC2 | 24% | inactive | 43% | 33% | inactive | 7.2 µM | 3.2 µM | GI50 [9]: 12 µM |
| O=C(NCCCl)Nc1ccc(C2CCCC2)cc1 | 24% | inactive | 13% | 63% | – | 27 µM | 18 µM | GI50 [9]: 26 µM |
| c1ccc(NC2=NCCO2)cc1 | – | inactive | – | – | inactive | 81 µM | – | – |
| O=C(CCl)NC(=O)Nc1ccc(C2CCCCC2)cc1 | – | inactive | – | – | Active | – | – | – |
| c1cc(C2CCCCC2)ccc1NC1=NCCO1 | – | inactive | – | – | Active | 18 µM | – | – |
| O=C(NCCCl)Nc1ccccc1 | 22% | inactive | 19% | 59% | inactive | – | – | Activity [7]: inactive; Activity [8]: inactive; Activity [9]: inactive |
| CCCC1(c2ccc(NC(=O)NCCCl)cc2)CCCCC1 | 14% | inactive | 13% | 73% | Active | 36 µM | 18 µM | GI50 [9]: 23 µM |
| O=C(NCCCl)Nc1ccc(OC2CCCCCC2)cc1 | – | inactive | – | – | Active | – | 13 µM | – |
| CCNC(=O)Nc1ccc(C2CCCCC2)cc1 | 23% | inactive | 22% | 55% | inactive | – | – | Activity [7]: inactive; Activity [8]: inactive; Activity [9]: inactive |
| CC1(c2ccc(NC(=O)NCCCl)cc2)CCCCC1 | 9% | inactive | 31% | 60% | Active | 16 µM | 7.8 µM | GI50 [9]: 18 µM |
| CC(C)(C)c1ccc(NC2=NCCO2)cc1 | – | inactive | – | – | inactive | – | – | – |
| O=C(CCl)NC(=O)Nc1ccc(N2CCOCC2)cc1 | – | inactive | – | – | – | 8.3 µM | – | – |
